These results are taken from ChEMBL document CHEMBL1148284, “Antagonist analogue of 6-[3'-(1-adamantyl)-4'-hydroxyphenyl]-2-naphthalenecarboxylic acid (AHPN) family of apoptosis inducers that effectively blocks AHPN-induced apoptosis but not cell-cycle arrest” (2004).

Calls of active or inactive are those of the source. No cut-off for these calls is given here.

Assay [1] concerns NCI-H460. Briefly: Inhibition of H460 cell proliferation after 144 hr treatment at 1E-6M. The assay is classed as functional, Homo sapiens. In a few lines: (§1)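 H460 lung cancer cells grown in RPMI 1640 with 10% FCS and treated 144 h (0.1% Me2SO vehicle). Nuclei stained with DAPI and scored under fluorescence microscopy. Value is the average of triplicates.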
Assay [2] concerns HL-60. Briefly: Induction of apoptosis in HL60R leukemia cells after 24 hr r treatment at 1E-6M. The assay is classed as functional, Homo sapiens. In a few lines:
(§2)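 Cells exposed to agonist in medium with 0.1% Me2SO vehicle: HL-60R for 24 h, MDA-MB-231 for 96 h. Cells fixed and stained with acridine orange; apoptotic nuclei scored by nuclear fragmentation in 200-cell fields. Percent apoptosis is the average of triplicates.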

Assay [3] relates to NCI-H460. Briefly: Inhibition of H460 cell proliferation after 144 hr treatment at 0.1E-6M. It is filed as functional, Homo sapiens. In a few lines:
as §1

For assay [4], the system named is HL-60. Nature of the assay: Induction of apoptosis in HL60R leukemia cells after 24 hr r treatment at 0.1E-6M. The assay is classed as functional, Homo sapiens. In a few lines:
as §2

The subject of assay [5] is MDA-MB-231. Briefly: Induction of apoptosis in MDA-MB-231 breast cancer cells after 96 hr at 0.5E-6M. The assay is classed as functional, Homo sapiens. A digest of the protocol:
as §2

Assay [6] concerns MDA-MB-231. Nature of the assay: Induction of apoptosis in MDA-MB-231 breast cancer cells after 96 hr at 1E-6M. It is filed as functional, Homo sapiens. A digest of the protocol: as §2
Another assay concerns LNCaP. Nature of the assay: Suppression of LNCaP prostate cancer cell apoptosis induced by 1E-6M 5-Cl-AHPN; From 31% to 15%. The assay is classed as functional, Homo sapiens. A digest of the protocol: (§3)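 H460 and LNCaP cells (RPMI 1640, 10% FCS) treated 36 h with 1.0 × 10^-6 M inducer alone or with 1.0 × 10^-6 M antagonist. Cells trypsinized, fixed in 3.7% paraformaldehyde, stained with DAPI (50 µg/mL), and apoptotic nuclear morphology scored by fluorescence microscopy. Apoptosis = apoptotic/total cells × 100.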

Assay [7] has as its system NCI-H460. Briefly: Suppression of H460 lung cancer cell apoptosis induced by 1E-6M 5-Cl-AHPN; From 34% to 9%. The assay is classed as functional, Homo sapiens. In a few lines:
as §3

Assay [8] has as its target T1, Retinoic acid receptor RXR-alpha (Homo sapiens) (UniProt P19793).
T1 sequence (whole entry): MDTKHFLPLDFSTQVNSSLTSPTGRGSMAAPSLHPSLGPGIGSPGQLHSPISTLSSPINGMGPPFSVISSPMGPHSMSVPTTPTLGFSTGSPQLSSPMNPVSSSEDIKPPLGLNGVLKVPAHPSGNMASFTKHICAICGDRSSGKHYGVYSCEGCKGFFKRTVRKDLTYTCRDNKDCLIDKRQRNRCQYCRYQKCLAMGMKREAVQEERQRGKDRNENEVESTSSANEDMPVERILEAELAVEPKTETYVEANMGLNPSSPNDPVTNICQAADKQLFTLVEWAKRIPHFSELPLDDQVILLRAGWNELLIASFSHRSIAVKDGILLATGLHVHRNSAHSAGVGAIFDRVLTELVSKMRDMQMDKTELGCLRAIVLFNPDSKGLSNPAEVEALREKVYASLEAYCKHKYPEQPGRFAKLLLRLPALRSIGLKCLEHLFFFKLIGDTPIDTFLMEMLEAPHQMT
Nature of the assay: Displacement of [3H]9-cis-RA from Retinoic acid receptor RXR-alpha LBD. In a few lines: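 Bacterially expressed receptor LBDs (RARs as GST fusions, RXRα as His6 fusion; about 1.0 × 10^-8 M) incubated with 1.0 × 10^-9 M [11,12-3H2]9-cis-RA (43 Ci/mmol), with or without 1.0 × 10^-9 M unlabeled competitor. Bound and free radioligand separated by Sephadex G-50 gel filtration; mean ± SEM of three independent experiments.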

In a further assay the test system is MDA-MB-468. Briefly: Inhibition of MDA-MB-468 cell proliferation at 0.5E-6M; Inhibitory activity. It is filed as functional, cell-based. The note with it: Homo sapiens. A digest of the protocol: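 MDA-MB-468 cells (1.0 × 10^5) seeded in DMEM/F12 with 5% FBS; after 24 h, 0.5 × 10^-6 M agent added, with or without 2.0 × 10^-6 M antagonist. Incubated 72 h, then proliferation read by colorimetric assay relative to the agent-alone control. Triplicates, 0.1% Me2SO.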

The next assay relates to MCF7. Nature of the assay: Inhibition of MCF-7 cell proliferation at 1E-7M; Inhibitory activity. The assay is classed as functional, cell-based. The note with it: Homo sapiens.
The test system of a further assay is BT-20. Briefly: Inhibition of BT-20 breast cancer cell proliferation at 1E-7 M; Inhibitory activity. The assay is classed as functional, cell-based. The note with it: Homo sapiens.
Assay [9] has as its target T2, Retinoic acid receptor alpha (Homo sapiens) (UniProt P10276).
T2 sequence (whole entry): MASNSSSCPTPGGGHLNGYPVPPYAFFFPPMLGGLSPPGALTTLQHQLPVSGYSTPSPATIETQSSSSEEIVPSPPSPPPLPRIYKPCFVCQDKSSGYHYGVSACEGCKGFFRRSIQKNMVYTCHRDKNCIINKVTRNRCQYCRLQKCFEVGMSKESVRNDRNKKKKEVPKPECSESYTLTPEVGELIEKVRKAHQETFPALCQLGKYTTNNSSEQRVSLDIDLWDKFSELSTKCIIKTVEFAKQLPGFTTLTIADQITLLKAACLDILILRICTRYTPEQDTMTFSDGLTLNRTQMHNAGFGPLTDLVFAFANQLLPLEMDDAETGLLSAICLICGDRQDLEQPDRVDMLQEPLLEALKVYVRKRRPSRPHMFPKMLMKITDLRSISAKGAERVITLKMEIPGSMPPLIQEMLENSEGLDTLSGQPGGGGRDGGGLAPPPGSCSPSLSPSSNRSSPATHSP
Nature of the assay: Transcriptional activation in CV-1 cells expressing RAR alpha at 1E-6M. The assay is classed as functional, cell-based. The note with it: Cercopithecidae. In a few lines: (§4)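 CV-1 cells in DMEM with 10% FCS, calcium-precipitate transfected with (TREpal)2-tk-CAT plus RAR expression vector and β-gal vector. After 20 h, switched to 5% charcoal-stripped FCS and treated 24 h. CAT activity normalized to β-gal and expressed relative to 1.0 × 10^-6 M trans-RA as 100%.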

For assay [10], the target named is T3, Retinoic acid receptor gamma (Homo sapiens) (UniProt P13631).
T3 sequence (whole entry): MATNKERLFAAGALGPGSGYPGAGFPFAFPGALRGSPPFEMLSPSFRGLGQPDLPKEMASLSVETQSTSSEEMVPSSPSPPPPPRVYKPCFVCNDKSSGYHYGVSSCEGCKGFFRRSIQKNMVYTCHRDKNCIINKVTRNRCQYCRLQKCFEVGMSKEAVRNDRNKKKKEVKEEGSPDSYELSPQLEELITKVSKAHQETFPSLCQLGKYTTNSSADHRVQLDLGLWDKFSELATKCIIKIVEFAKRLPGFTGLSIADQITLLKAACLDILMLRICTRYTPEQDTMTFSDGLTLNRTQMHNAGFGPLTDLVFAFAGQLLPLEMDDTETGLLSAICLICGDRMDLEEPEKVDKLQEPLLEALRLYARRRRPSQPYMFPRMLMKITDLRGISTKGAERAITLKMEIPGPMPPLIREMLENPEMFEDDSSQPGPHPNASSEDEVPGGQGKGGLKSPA
Nature of the assay: Transcriptional activation in CV-1 cells expressing RAR gamma at 1E-6M. It is filed as functional, cell-based. The note with it: Cercopithecidae. A digest of the protocol: as §4

The target of assay [11] is T4, Retinoic acid receptor beta (Homo sapiens) (UniProt P10826).
T4 sequence (whole entry): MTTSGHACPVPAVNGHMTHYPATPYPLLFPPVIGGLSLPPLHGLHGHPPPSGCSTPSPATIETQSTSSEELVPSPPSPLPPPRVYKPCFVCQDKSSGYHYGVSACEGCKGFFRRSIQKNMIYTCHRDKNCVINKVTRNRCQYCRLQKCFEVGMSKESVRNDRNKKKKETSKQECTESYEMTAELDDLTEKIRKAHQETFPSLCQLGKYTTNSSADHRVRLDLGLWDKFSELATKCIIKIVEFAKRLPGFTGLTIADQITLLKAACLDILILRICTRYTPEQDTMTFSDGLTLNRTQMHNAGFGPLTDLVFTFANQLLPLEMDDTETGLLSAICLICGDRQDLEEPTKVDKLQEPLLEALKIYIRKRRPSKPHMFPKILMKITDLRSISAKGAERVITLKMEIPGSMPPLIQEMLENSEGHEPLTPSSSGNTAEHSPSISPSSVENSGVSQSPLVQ
Briefly: Transcriptional activation in CV-1 cells expressing RAR beta at 1E-6M. The assay is classed as functional, cell-based. The note with it: Cercopithecidae.

For orientation: Inhibition means the percentage by which the read-out fell short of the control. Higher therefore signals strong suppression. `CCOc1cc(/C=C/C(=O)O)ccc1-c1ccc(O)c(C23CC4CC(CC(C4)C2)C3)c1`: the Inhibition is 52% in the assay on NCI-H460 [1] and 14% in the assay with NCI-H460 [3]. Besides, the Apoptosis in the assay on HL-60 [2] turned out to be 29%; with HL-60 [4] it was 0%.
For the molecule `CC(=O)NCCCOc1cc(/C=C/C(=O)O)ccc1-c1ccc(O)c(C23CC4CC(CC(C4)C2)C3)c1`, the Apoptosis with MDA-MB-231 [5] stood at 0%; in the assay on HL-60 [2] it was 0%; with MDA-MB-231 [6] it was 1%; in the assay on HL-60 [4], 0%. Moreover, the Suppression in the assay with LNCaP was determined as 15%; with NCI-H460 [7], 9%.
Consider `O=C(O)/C=C/c1ccc(-c2ccc(O)c(C34CC5CC(CC(C5)C3)C4)c2)c(Cl)c1`, for which the Displacement in assay [8] stood at 16%. The Apoptosis in the assay on MDA-MB-231 [5] amounted to 31%; in the assay with HL-60 [2] it was 94%; with MDA-MB-231 [6] it was 43%; with HL-60 [4], 51%. Also, the inhibition result in the assay on MDA-MB-468 was “Active”.
With `Cc1cc(/C=C/C(=O)O)ccc1-c1ccc(O)c(C23CC4CC(CC(C4)C2)C3)c1`, the Apoptosis is given as 5% in the assay on MDA-MB-231 [5], 95% with HL-60 [2], 30% in the assay on MDA-MB-231 [6] and 10% with HL-60 [4].
For the molecule `Cc1c(-c2ccc(O)c(C34CC5CC(CC(C5)C3)C4)c2)ccc2cc(C(=O)O)ccc12`, the Apoptosis with MDA-MB-231 [5] worked out at 14%; with HL-60 [2], 70%; with HL-60 [4] it was 29%. Moreover, the inhibition result with MCF7 and with BT-20 was “Inhibitory activity” in each case.
For `O=C(O)c1ccc2c(Cl)c(-c3ccc(O)c(C45CC6CC(CC(C6)C4)C5)c3)ccc2c1`, the Inhibition in the assay with NCI-H460 [1] amounted to 71%; in the assay with NCI-H460 [3], 56%. In addition, the Apoptosis in the assay on MDA-MB-231 [5] was found to be 21%; with HL-60 [2] it was 94%; in the assay with MDA-MB-231 [6], 41%; with HL-60 [4] it was 62%.
Turning to `O=C(O)c1ccc2cc(-c3ccc(O)c(C45CC6CC(CC(C6)C4)C5)c3)ccc2c1` [O-DEMETHYLATED ADAPALENE], the Inhibition in the assay on NCI-H460 [1] amounted to 80%; in the assay with NCI-H460 [3], 20%. Besides, the Apoptosis was determined as 26% in the assay on MDA-MB-231 [5], 98% in the assay on HL-60 [2], 46% in the assay on MDA-MB-231 [6] and 78% with HL-60 [4]. Moreover, the figures for the Transcriptional activation in assay [9], in assay [10] and in [11] were 21%, 88% and 78%, respectively.
On to `O=C(O)/C=C/c1ccc(-c2ccc(O)c(C34CC5CC(CC(C5)C3)C4)c2)cc1` [ADAROTENE], for which the Apoptosis with MDA-MB-231 [5] is listed as 53%; in the assay with HL-60 [2] it was 98%; in the assay on MDA-MB-231 [6] it was 58%; with HL-60 [4] it was 90%. Besides, the Transcriptional activation was determined as 8% in [9], 103% in assay [10] and 85% in [11].
